Assay results published in ChEMBL document CHEMBL4002615, “Investigation of piperazine benzamides as human β3 adrenergic receptor agonists for the treatment of overactive bladder” (Bioorg Med Chem Lett, 2017).

Experiments:
Rattus norvegicus [1] = experiment: Unbound clearance in rat at 1 mg/kg, iv or 2 mg/kg, po; format: ADME, organism-based; settings: in vivo
[2] = Oral bioavailability in rhesus monkey at 2 mg/kg; format: ADME, organism-based, Macaca mulatta; settings: in vivo
[3] = Stability in rhesus monkey liver microsomes assessed as parent compound remaining after 45 mins; format: ADME, Macaca mulatta, microsome; settings: read-out: Stability
Rattus norvegicus [4] = experiment: Unbound dose normalized AUC in rat 2 mg/kg, po; format: ADME, organism-based; settings: in vivo
Rhesus monkey [5] = experiment: Total dose normalized AUC in rhesus monkey at 2 mg/kg, po; format: ADME, organism-based, Macaca mulatta; settings: in vivo
Rattus norvegicus [6] = experiment: Induction of nor-epinephrine efflux in medial prefrontal cortex of rat at 100 mg/kg, po measured 1 hr post dose by microdialysis method relative to control; format: ADME, organism-based; settings: in vivo
[7] = Half life in rat at 1 mg/kg, iv or 2 mg/kg, po; format: ADME, organism-based; settings: in vivo
[8] = Unbound fraction in dog at 0.5 mg/kg, iv or 2 mg/kg, po; format: ADME, organism-based, Canis lupus familiaris; settings: in vivo
Canis familiaris [9] = experiment: Total dose normalized AUC in dog at 2 mg/kg, po; format: ADME, organism-based, Canis lupus familiaris; settings: in vivo
[10] = molecular target: Voltage-gated inwardly rectifying potassium channel KCNH2 (Homo sapiens, UniProt Q12809); experiment: Inhibition of human ERG
[11] = Oral bioavailability in rat 2 mg/kg; format: ADME, organism-based; settings: in vivo
[12] = Induction of phospholipidosis in human HepG2 cells; format: cell-based; settings: read-out: A50
[13] = Volume of distribution in rhesus monkey at 0.5 mg/kg, iv or 2 mg/kg, po; format: ADME, organism-based, Macaca mulatta; settings: in vivo
[14] = Stability in dog liver microsomes assessed as parent compound remaining after 45 mins; format: ADME, Canis lupus familiaris, microsome; settings: read-out: Stability
[15] = molecular target: Beta-2 adrenergic receptor (Homo sapiens, UniProt P07550); experiment: Activity at human beta2 adrenergic receptor
Sequence of Beta-2 adrenergic receptor (P07550 whole entry): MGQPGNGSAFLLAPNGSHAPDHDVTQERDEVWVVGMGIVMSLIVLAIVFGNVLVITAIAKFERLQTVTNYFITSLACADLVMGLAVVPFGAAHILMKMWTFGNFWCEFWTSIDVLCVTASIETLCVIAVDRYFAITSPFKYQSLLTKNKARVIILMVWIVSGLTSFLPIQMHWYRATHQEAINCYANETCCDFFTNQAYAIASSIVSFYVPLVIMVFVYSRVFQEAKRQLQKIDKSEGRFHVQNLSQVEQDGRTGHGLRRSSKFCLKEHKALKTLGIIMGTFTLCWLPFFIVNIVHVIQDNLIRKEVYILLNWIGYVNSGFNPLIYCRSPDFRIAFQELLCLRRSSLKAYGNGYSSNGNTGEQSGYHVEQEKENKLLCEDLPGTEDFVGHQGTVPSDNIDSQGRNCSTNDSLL

Rattus norvegicus [16] = experiment: Total dose normalized AUC in rat 2 mg/kg, po; format: ADME, organism-based; settings: in vivo
[17] = molecular target: T1, Beta-3 adrenergic receptor (Homo sapiens, UniProt P13945); experiment: Agonist activity at human beta3 adrenergic receptor relative to R-(-)-isoproterenol
Target sequence in this assay (P13945 whole entry, looked up): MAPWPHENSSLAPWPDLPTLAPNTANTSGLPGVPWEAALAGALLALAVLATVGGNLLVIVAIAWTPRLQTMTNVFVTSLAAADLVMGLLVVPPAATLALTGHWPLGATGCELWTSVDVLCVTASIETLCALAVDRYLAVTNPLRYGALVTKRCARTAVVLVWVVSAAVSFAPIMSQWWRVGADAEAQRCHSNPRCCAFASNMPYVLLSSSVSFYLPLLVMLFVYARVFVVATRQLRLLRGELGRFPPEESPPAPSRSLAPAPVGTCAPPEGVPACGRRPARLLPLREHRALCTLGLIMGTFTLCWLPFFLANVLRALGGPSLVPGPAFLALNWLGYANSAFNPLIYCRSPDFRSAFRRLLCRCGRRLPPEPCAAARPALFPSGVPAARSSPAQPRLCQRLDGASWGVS

[18] = Plasma clearance in dog at 0.5 mg/kg, iv or 2 mg/kg, po; format: ADME, organism-based, Canis lupus familiaris
[19] = Stability in rat hepatocytes assessed as parent compound remaining up to 60 mins; format: ADME, cell-based, Hepatocyte; settings: read-out: Stability
[20] = Plasma clearance in rhesus monkey at 0.5 mg/kg, iv or 2 mg/kg, po; format: ADME, organism-based, Macaca mulatta
[21] = Oral bioavailability in dog at 2 mg/kg; format: ADME, organism-based, Canis lupus familiaris; settings: in vivo
[22] = Half life in dog at 0.5 mg/kg, iv or 2 mg/kg, po; format: ADME, organism-based, Canis lupus familiaris; settings: in vivo
[23] = Volume of distribution in rat at 1 mg/kg, iv or 2 mg/kg, po; format: ADME, organism-based; settings: in vivo
[24] = Unbound fraction in rat at 1 mg/kg, iv or 2 mg/kg, po; format: ADME, organism-based; settings: in vivo
[25] = Unbound fraction in rhesus monkey at 0.5 mg/kg, iv or 2 mg/kg, po; format: ADME, organism-based, Macaca mulatta; settings: in vivo
[26] = molecular target: Sodium channel protein type 5 subunit alpha (Homo sapiens, UniProt Q14524); experiment: Inhibition of human Nav1.5 by electrophysiology method
Sequence of Sodium channel protein type 5 subunit alpha (Q14524 whole entry): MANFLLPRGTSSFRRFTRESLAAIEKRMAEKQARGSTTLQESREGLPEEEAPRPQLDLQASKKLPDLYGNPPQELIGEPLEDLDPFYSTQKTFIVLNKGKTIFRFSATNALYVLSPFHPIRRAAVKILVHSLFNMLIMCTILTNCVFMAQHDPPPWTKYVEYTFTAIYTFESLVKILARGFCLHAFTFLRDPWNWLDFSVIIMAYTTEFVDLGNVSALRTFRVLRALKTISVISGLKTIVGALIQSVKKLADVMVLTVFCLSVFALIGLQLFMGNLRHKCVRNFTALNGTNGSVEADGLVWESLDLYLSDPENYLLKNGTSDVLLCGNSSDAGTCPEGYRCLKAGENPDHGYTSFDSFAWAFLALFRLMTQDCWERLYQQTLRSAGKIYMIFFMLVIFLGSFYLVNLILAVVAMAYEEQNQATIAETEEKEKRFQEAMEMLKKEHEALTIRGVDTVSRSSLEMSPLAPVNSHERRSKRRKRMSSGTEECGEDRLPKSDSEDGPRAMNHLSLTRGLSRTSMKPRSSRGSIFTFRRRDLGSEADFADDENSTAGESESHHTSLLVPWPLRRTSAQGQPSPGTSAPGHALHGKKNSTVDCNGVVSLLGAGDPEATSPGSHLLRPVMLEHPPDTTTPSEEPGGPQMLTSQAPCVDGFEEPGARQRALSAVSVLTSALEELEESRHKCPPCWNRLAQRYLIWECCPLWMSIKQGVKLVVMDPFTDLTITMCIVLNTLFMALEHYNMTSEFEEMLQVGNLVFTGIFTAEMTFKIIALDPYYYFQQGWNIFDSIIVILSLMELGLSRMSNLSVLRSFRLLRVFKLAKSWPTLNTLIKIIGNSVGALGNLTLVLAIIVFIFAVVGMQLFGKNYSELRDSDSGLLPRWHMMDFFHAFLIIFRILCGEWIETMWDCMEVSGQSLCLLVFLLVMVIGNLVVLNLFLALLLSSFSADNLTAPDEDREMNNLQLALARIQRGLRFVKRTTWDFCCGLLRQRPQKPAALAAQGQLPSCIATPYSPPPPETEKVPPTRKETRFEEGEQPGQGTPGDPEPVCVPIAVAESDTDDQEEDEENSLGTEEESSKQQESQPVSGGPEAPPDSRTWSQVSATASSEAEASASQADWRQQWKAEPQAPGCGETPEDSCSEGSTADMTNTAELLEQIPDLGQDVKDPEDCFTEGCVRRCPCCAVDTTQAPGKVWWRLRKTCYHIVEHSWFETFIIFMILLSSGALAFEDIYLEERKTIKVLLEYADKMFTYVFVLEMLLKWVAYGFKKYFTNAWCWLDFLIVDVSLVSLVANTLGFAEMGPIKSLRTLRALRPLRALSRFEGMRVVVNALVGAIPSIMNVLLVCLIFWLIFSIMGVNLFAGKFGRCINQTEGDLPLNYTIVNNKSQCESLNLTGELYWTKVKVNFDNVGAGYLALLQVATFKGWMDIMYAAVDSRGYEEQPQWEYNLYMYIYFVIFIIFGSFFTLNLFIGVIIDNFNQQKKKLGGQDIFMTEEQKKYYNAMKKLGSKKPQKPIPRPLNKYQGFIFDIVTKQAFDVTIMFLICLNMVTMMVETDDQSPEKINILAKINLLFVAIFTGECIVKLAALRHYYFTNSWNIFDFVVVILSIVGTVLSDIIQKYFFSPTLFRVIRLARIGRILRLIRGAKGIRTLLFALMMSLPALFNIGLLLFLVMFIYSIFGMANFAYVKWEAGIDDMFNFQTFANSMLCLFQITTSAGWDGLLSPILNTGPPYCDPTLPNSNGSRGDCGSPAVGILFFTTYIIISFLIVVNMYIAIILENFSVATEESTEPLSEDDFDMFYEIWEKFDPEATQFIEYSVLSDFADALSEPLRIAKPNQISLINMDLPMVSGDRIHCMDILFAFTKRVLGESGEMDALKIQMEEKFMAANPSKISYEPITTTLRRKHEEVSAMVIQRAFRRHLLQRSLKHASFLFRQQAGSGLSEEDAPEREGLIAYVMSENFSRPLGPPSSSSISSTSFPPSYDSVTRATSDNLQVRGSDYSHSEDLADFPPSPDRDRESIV

Rattus norvegicus [27] = experiment: In vivo agonist activity at beta3-AR in po dosed rat; format: functional, organism-based
[28] = Stability in human liver microsomes assessed as parent compound remaining after 45 mins; format: ADME, microsome; settings: read-out: Stability
[29] = Stability in dog hepatocytes assessed as parent compound remaining up to 60 mins; format: ADME, cell-based, Canis lupus familiaris, Hepatocyte; settings: read-out: Stability
[30] = molecular target: Sodium-dependent serotonin transporter (Homo sapiens, UniProt P31645); experiment: Inhibition of SERT (unknown origin)
Sequence of Sodium-dependent serotonin transporter (P31645 whole entry): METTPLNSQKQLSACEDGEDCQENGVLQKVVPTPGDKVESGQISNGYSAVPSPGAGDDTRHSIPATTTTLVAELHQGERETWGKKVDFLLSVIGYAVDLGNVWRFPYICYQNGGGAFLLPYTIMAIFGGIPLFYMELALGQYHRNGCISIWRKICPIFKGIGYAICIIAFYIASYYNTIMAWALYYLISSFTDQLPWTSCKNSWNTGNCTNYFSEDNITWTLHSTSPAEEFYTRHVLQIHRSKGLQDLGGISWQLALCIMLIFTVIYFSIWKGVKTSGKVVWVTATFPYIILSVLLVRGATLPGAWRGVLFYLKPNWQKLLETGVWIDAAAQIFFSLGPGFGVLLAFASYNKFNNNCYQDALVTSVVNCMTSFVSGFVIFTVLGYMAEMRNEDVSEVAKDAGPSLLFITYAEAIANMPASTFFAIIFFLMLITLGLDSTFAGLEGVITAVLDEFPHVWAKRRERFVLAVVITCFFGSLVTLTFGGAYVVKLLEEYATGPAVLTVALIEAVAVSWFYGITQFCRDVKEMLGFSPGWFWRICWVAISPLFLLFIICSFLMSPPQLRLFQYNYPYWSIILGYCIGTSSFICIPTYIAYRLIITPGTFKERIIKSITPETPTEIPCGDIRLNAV

Canis familiaris [31] = experiment: Unbound dose normalized AUC in dog at 2 mg/kg, po; format: ADME, organism-based, Canis lupus familiaris; settings: in vivo
[32] = molecular target: Beta-1 adrenergic receptor (Homo sapiens, UniProt P08588); experiment: Activity at human beta1 adrenergic receptor
Sequence of Beta-1 adrenergic receptor (P08588 whole entry): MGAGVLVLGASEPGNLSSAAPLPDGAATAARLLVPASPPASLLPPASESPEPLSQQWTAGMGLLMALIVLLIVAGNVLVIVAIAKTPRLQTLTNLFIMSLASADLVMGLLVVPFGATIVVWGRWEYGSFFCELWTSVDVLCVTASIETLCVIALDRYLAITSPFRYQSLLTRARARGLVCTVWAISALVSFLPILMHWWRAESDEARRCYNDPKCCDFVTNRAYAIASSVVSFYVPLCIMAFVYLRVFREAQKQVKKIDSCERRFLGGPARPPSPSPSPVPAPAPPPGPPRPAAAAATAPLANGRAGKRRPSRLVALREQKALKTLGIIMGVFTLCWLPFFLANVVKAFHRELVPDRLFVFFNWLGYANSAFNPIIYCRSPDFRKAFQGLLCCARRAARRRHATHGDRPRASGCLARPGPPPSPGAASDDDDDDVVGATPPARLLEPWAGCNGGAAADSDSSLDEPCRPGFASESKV

Rhesus monkey [33] = experiment: Unbound dose normalized AUC in rhesus monkey at 2 mg/kg, po; format: ADME, organism-based, Macaca mulatta; settings: in vivo
[34] = Stability in rat liver microsomes assessed as parent compound remaining after 45 mins; format: ADME, microsome; settings: read-out: Stability
[35] = Volume of distribution in dog at 0.5 mg/kg, iv or 2 mg/kg, po; format: ADME, organism-based, Canis lupus familiaris; settings: in vivo
Rhesus monkey [36] = experiment: Unbound clearance in rhesus monkey at 0.5 mg/kg, iv or 2 mg/kg, po; format: ADME, organism-based, Macaca mulatta; settings: in vivo
[37] = Stability in rhesus monkey hepatocytes assessed as parent compound remaining up to 60 mins; format: ADME, cell-based, Macaca mulatta, Hepatocyte; settings: read-out: Stability
Canis familiaris [38] = experiment: Unbound clearance in dog at 0.5 mg/kg, iv or 2 mg/kg, po; format: ADME, organism-based, Canis lupus familiaris; settings: in vivo
Rattus norvegicus [39] = experiment: Effect on nor-epinephrine level in rat brain at 10 mg/kg, po by microdialysis method; format: ADME, organism-based; settings: in vivo
[40] = molecular target: Sodium-dependent noradrenaline transporter (Homo sapiens, UniProt P23975); experiment: Inhibition of NET (unknown origin) expressed in HEK293 cells assessed as reduction in norepinephrine reuptake; format: cell-based
Sequence of Sodium-dependent noradrenaline transporter (P23975 whole entry): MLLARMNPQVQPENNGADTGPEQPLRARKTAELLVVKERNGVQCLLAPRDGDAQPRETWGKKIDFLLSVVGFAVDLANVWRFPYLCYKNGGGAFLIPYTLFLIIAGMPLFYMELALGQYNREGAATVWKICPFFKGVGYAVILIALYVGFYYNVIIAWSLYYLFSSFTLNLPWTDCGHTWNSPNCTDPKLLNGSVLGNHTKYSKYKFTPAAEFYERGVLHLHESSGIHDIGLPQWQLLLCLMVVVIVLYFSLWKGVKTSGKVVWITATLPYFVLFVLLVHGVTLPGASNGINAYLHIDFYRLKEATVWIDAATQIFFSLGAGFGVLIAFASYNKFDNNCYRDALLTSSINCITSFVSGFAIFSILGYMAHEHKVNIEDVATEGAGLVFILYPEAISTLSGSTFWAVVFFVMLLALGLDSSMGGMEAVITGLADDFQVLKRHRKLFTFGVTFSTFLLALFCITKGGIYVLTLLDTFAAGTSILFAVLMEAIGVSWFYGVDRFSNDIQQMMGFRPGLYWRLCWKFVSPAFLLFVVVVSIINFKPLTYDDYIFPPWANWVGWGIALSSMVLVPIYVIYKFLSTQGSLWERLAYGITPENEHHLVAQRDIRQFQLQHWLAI

[41] = Stability in human hepatocytes assessed as parent compound remaining up to 60 mins; format: ADME, cell-based, Hepatocyte; settings: read-out: Stability
[42] = molecular target: T1, Beta-3 adrenergic receptor; experiment: Agonist activity at human beta3 adrenergic receptor
Procedure, shortened: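 Human β3 receptor agonist EC50 given as the mean of at least two experiments.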
Target sequence in this assay (P13945 whole entry): as the sequence (P13945 whole entry, looked up) above

[43] = Half life in rhesus monkey at 0.5 mg/kg, iv or 2 mg/kg, po; format: ADME, organism-based, Macaca mulatta; settings: in vivo
[44] = Plasma clearance in rat at 1 mg/kg, iv or 2 mg/kg, po; format: ADME, organism-based

O=C(c1ccc(C[C@@H]2CC[C@H]([C@H](O)c3ccccc3)N2)cc1)N1CCN(Cc2nnn(CC(F)(F)F)n2)CC1
CL free (Rattus norvegicus [1]): 151 mL/min/kg | bioavailability [2]: 5.4% | remaining at 0.75 h [3]: 19% | fAUC/dose (Rattus norvegicus [4]): 0.09 µM·h/mg/kg | AUC/dose (Rhesus monkey [5]): 0.09 µM·h/mg/kg | fold change (FC) (Rattus norvegicus [6]): 2 | half-life [7]: 2.8 h | fraction unbound [8]: 0.63 | AUC/dose (Canis familiaris [9]): 1.9 µM·h/mg/kg | IC50 [10]: 29.9 µM | bioavailability [11]: 46% | AC50 [12]: 72 µM | Vd [13]: 5.8 L/kg | remaining at 0.75 h [14]: 85% | IC50 [15]: > 20 µM | AUC/dose (Rattus norvegicus [16]): 0.14 µM·h/mg/kg | Emax [17]: 98% | clearance [18]: 22 mL/min/kg | remaining at 1 h [19]: 73% | clearance [20]: 19 mL/min/kg | bioavailability [21]: 100% | half-life [22]: 6.9 h | Vd [23]: 17 L/kg | fraction unbound [24]: 0.65 | fraction unbound [25]: 0.44 | IC50 [26]: > 30 µM | EC50 (Rattus norvegicus [27]): 4.5 µM | remaining at 0.75 h [28]: 42% | remaining at 1 h [29]: 100% | IC50 [30]: > 10 µM | fAUC/dose (Canis familiaris [31]): 1.2 µM·h/mg/kg | IC50 [32]: > 20 µM | fAUC/dose (Rhesus monkey [33]): 0.04 µM·h/mg/kg | remaining at 0.75 h [34]: 71% | Vd [35]: 11 L/kg | CL free (Rhesus monkey [36]): 43 mL/min/kg | remaining at 1 h [37]: 50% | CL free (Canis familiaris [38]): 35 mL/min/kg | Activity (Rattus norvegicus [39]): Non-Toxic | EC50 [40]: 0.627 µM | remaining at 1 h [41]: 92% | EC50 [42]: 0.0019 µM | half-life [43]: 6.5 h | clearance [44]: 98 mL/min/kg
